# How the values were obtained:
# Format in all cases: functional
# [1] = DPPH radical scavenging activity at 40 uM after 30 mins by spectrophotometric assay
# Summary of the method: (§1)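 Compounds added to ethanolic DPPH radical solution (100 µM final). Mixtures were vortexed, then kept 30 min at 25 °C in a water bath in the dark. Remaining DPPH was read by absorbance at 517 nm. Scavenging = (A without compound − A with compound)/A without compound × 100. Means with SD from three independent experiments; column differences tested at p < 0.05.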
# [2] = DPPH radical scavenging activity at 5 uM after 30 mins by spectrophotometric assay; summary of the method: as §1
# [3] = DPPH radical scavenging activity at 10 uM after 30 mins by spectrophotometric assay; summary of the method: as §1
# [4] = DPPH radical scavenging activity at 2.5 uM after 30 mins by spectrophotometric assay; summary of the method: as §1
# [5] = DPPH radical scavenging activity at 80 uM after 30 mins by spectrophotometric assay; summary of the method: as §1
# [6] = DPPH radical scavenging activity at 20 uM after 30 mins by spectrophotometric assay; summary of the method: as §1
Structure (SMILES),Activity [1] [%],Activity [2] [%],Activity [3] [%],Activity [4] [%],Activity [5] [%],Activity [6] [%]
Cc1cc(C(C)(C)C)c(O)c(C(C)(C)C)c1,47.5,11.8,16.7,6.3,68,28.6
COc1cc(CC(CO)O[C@@H]2O[C@H](COC(=O)c3cc(O)c(O)c(O)c3)[C@@H](O)[C@H](O)[C@H]2O)ccc1O (mixture of isomers),95.3,33.1,56.9,17.7,95.6,92.4
CC1=CC[C@@H](C(C)(C)O[C@@H]2O[C@H](COC(=O)c3cc(O)c(O)c(O)c3)[C@@H](O)[C@H](O)[C@H]2O)CC1,95.4,26.2,48.4,14.8,95.4,88.9
CC1=CC[C@H](C(C)(C)O[C@@H]2O[C@H](COC(=O)c3cc(O)c(O)c(O)c3)[C@@H](O)[C@H](O)[C@H]2O)CC1,95.3,24.5,46.2,12.9,95.3,90.1
C=CCc1cc(OC)c(O)c(O[C@@H]2O[C@H](COC(=O)c3cc(O)c(O)c(O)c3)[C@@H](O)[C@H](O)[C@H]2O)c1,95.7,26.8,53.6,12.2,95.8,91.2
O=C(O)c1cc(O)c(O)c(O)c1,94.8,34.9,61.6,19,95.7,86.8
Cc1c(C)c2c(c(C)c1O)CC[C@@](C)(CCC[C@H](C)CCC[C@H](C)CCCC(C)C)O2,95.7,14,23.4,8.3,95.8,48.8
C=CCc1ccc(O[C@@H]2O[C@H](COC(=O)c3cc(O)c(O)c(O)c3)[C@@H](O)[C@H](O)[C@H]2O)c(OC)c1,95.2,31.7,60.9,15,95.7,95.2
